Type in all cases: functional
The species named for test [1] is Rattus norvegicus. The test is described as follows: Hypolipidemic effects(liver weight) in male rats. The essentials: (§1)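 Male rats, 10 per group, fed 7 days on chow with 10% fat (5.5% added peanut oil), 1.5% cholesterol and 0.1% cholic acid. Oral gavage on days 4-7 in 4% acacia, usually 50 mg/kg daily. Fasted overnight, killed day 8, atrial blood into EDTA. Plasma cholesterol, TG and HDL cholesterol (after MnCl2/heparin precipitation) by Autoanalyzer. % change vs controls, Student's t test.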

The species named for test [2] is Rattus norvegicus. The test is described as follows: Hypolipidemic effects(plasma cholesterol) in male rats. The essentials: as §1
The subject of test [3] is Rattus norvegicus. The test is described as follows: Hypolipidemic effects (high-density lipoprotein (HDL) cholesterol) in male rats; Compound was screening orally at 50 mg/Kg. Summed up: as §1
For test [4], the species on record is Rattus norvegicus. As to the kind of experiment: Hypolipidemic effects(plasma TG) in male rats. Summed up: as §1
The subject of test [5] is Rattus norvegicus. As to the kind of experiment: Hypolipidemic effects (low-density lipoprotein (LDL) cholesterol) in male rats; Compound was screening orally at 50 mg/Kg. The essentials: as §1
For test [6], the system named is Rattus norvegicus. The test is described as follows: Hypolipidemic effects (high-density lipoprotein (HDL) cholesterol) in male rats;Compound was screening orally at 50 mg/Kg. Summed up:
as §1

The structures appear in SMILES notation.

For the compound `CC(C)(CCCOc1ccc(S(=O)(=O)CCCC(C)(C)C(=O)O)cc1)C(=O)O`, the Change is given as 9% in the test listed under Rattus norvegicus [1]; 0% in the test listed under Rattus norvegicus [2]; 93% in the test on Rattus norvegicus [3]; 0% in the test listed under Rattus norvegicus [4]; -20% in the test on Rattus norvegicus [5].

Turning to `COC(=O)C(C)(C)CCCOc1cc(OCCCC(C)(C)C(=O)OC)c(Cl)cc1Cl`, the Change in the test listed under Rattus norvegicus [1], in the test listed under Rattus norvegicus [2], in the test with Rattus norvegicus [3], in the test filed under Rattus norvegicus [4] and in the test with Rattus norvegicus [5] was 0% in each case.

As to `COC(=O)C(C)(C)CCCOc1cc(OCCCC(C)(C)C(=O)OC)cc(-c2ccccc2)c1`, the Change in the test filed under Rattus norvegicus [1] was 13%; in the test listed under Rattus norvegicus [2], -41%; in the test on Rattus norvegicus [3] it was 0%; in the test listed under Rattus norvegicus [4], 0%; in the test with Rattus norvegicus [5], -42%.

As to `Cc1ccccc1-c1cc(OCCCC(C)(C)C(=O)O)ccc1OCCCC(C)(C)C(=O)O`, the Change in the test filed under Rattus norvegicus [1] is on record as 22%; in the test listed under Rattus norvegicus [2] it was 0%; in the test on Rattus norvegicus [3], 628%; in the test listed under Rattus norvegicus [4], 55%; in the test on Rattus norvegicus [5], -52%.

`COC(=O)C(C)(C)CCCOc1ccc(OCCCC(C)(C)C(=O)OC)c(C#N)c1C#N`: the Change in the test filed under Rattus norvegicus [1], in the test filed under Rattus norvegicus [2], in the test on Rattus norvegicus [3], in the test listed under Rattus norvegicus [4] and in the test with Rattus norvegicus [5] was 0% throughout.

For `COC(=O)C(C)(C)CCCOc1ccc(Br)c(OCCCC(C)(C)C(=O)OC)c1`, the Change is 5% in the test filed under Rattus norvegicus [1]; -47% in the test filed under Rattus norvegicus [2]; 26% in the test on Rattus norvegicus [3]; 0% in the test listed under Rattus norvegicus [4]; -52% in the test with Rattus norvegicus [5].

Take `CC(C)(CCCOc1ccc(S(=O)(=O)c2ccc(OCCCC(C)(C)C(=O)O)cc2)cc1)C(=O)O`: the Change in the test listed under Rattus norvegicus [1] turned out to be 10%; in the test listed under Rattus norvegicus [2], 0%; in the test with Rattus norvegicus [3], 26%; in the test filed under Rattus norvegicus [4], 0%; in the test on Rattus norvegicus [5] it was 0%.

As to `COC(=O)c1c(OCCCC(C)(C)C(=O)OC)cccc1OCCCC(C)(C)C(=O)OC`, the Change in the test filed under Rattus norvegicus [1] was determined as 0%; in the test filed under Rattus norvegicus [2], 0%; with Rattus norvegicus [3], 21%; in the test listed under Rattus norvegicus [4], 0%; with Rattus norvegicus [5], 0%.

For the compound `CC(C)(CCCOc1ccc(Oc2ccc(OCCCC(C)(C)C(=O)O)cc2)cc1)C(=O)O`, the Change was 0% in the test listed under Rattus norvegicus [1]; -35% in the test listed under Rattus norvegicus [2]; 0% in the test on Rattus norvegicus [3]; 0% in the test listed under Rattus norvegicus [4]; -36% with Rattus norvegicus [5].

For the compound `COC(=O)C(C)(C)CCCOc1ccc(OCCCC(C)(C)C(=O)OC)c(/C=N/N=C(\N)S)c1`, the Change in the test listed under Rattus norvegicus [1], in the test listed under Rattus norvegicus [2], in the test on Rattus norvegicus [3], in the test filed under Rattus norvegicus [4] and in the test with Rattus norvegicus [5] was 0% in each case.

Take `CC(C)(CO)CCCOc1ccc(OCCCC(C)(C)CO)c(-c2ccccc2)c1`: the Change was 30% in the test listed under Rattus norvegicus [1]; 37% in the test filed under Rattus norvegicus [2]; 1105% in the test with Rattus norvegicus [3]; 0% in the test listed under Rattus norvegicus [4]; -36% in the test on Rattus norvegicus [5].

Take `COC(=O)C(C)(C)CCCSc1ccc(-c2ccc(SCCCC(C)(C)C(=O)OC)cc2)cc1`: the Change was 14% in the test listed under Rattus norvegicus [1]; 0% in the test filed under Rattus norvegicus [2]; 245% in the test with Rattus norvegicus [3]; 60% in the test filed under Rattus norvegicus [4]; -39% in the test on Rattus norvegicus [5].

Turning to `COC(=O)C(C)(C)CCCOc1ccc(OCCCC(C)(C)C(=O)OC)c(C=O)c1`, the Change in the test listed under Rattus norvegicus [1] was 9%; in the test filed under Rattus norvegicus [2], 0%; in the test with Rattus norvegicus [3], 217%; in the test listed under Rattus norvegicus [4] it was 0%; in the test on Rattus norvegicus [5], -20%.

Consider `COC(=O)C(C)(C)CCCCCOc1ccccc1OCCCCCC(C)(C)C(=O)OC`, for which the Change in the test filed under Rattus norvegicus [1] is 11%; in the test filed under Rattus norvegicus [2], 0%; in the test on Rattus norvegicus [3], 276%; in the test filed under Rattus norvegicus [4] it was 140%; with Rattus norvegicus [5] it was -19%.

As for `Cc1cc(SCCCC(C)(C)C(=O)O)c(C)cc1OCCCC(C)(C)C(=O)O`, the Change in the test filed under Rattus norvegicus [1] was 14%; in the test listed under Rattus norvegicus [2] it was -20%; in the test with Rattus norvegicus [3], 220%; in the test listed under Rattus norvegicus [4] it was 0%; in the test with Rattus norvegicus [5], -35%.

As to `COC(=O)C(C)(C)CCCOc1cc(OC)c(OCCCC(C)(C)C(=O)OC)cc1OC`, the Change is on record as 0% in the test listed under Rattus norvegicus [1], -33% in the test filed under Rattus norvegicus [2], 0% in the test filed under Rattus norvegicus [4] and 39% with Rattus norvegicus [6].

In the case of `CC(C)(CCCOc1ccc(OCCCC(C)(C)C(=O)O)c(Sc2ccccc2)c1)C(=O)O`, the Change in the test filed under Rattus norvegicus [1] is 14%; in the test filed under Rattus norvegicus [2] it was 32%; in the test with Rattus norvegicus [3], 428%; in the test filed under Rattus norvegicus [4], 44%; with Rattus norvegicus [5] it was -30%.

As for `COC(=O)C(C)(C)CCCOc1ccc(C(=O)c2ccc(OCCCC(C)(C)C(=O)OC)cc2)cc1`, the Change in the test listed under Rattus norvegicus [1], in the test listed under Rattus norvegicus [2], in the test on Rattus norvegicus [3], in the test listed under Rattus norvegicus [4] and in the test with Rattus norvegicus [5] was 0% each time.

On to `CC(C)(CCCOc1ccc(OCCCC(C)(C)C(=O)O)c(Cc2ccccc2)c1)C(=O)O`, for which the Change is 14% in the test filed under Rattus norvegicus [1]; -44% in the test filed under Rattus norvegicus [2]; 389% in the test on Rattus norvegicus [3]; 0% in the test filed under Rattus norvegicus [4]; -71% in the test on Rattus norvegicus [5].

Consider `CC(C)(CCCOc1ccc([S+]([O-])CCCC(C)(C)C(=O)O)cc1)C(=O)O` (centres undefined), for which the Change in the test listed under Rattus norvegicus [1] is 19%; in the test filed under Rattus norvegicus [2], -33%; with Rattus norvegicus [3], 289%; in the test listed under Rattus norvegicus [4], 16%; in the test with Rattus norvegicus [5], -31%.

On to `COC(=O)C(C)(C)CCCOc1ccc(OCCCC(C)(C)C(=O)OC)c(C(C)(C)C)c1`, for which the Change was 11% in the test filed under Rattus norvegicus [1]; -34% in the test listed under Rattus norvegicus [2]; 171% in the test with Rattus norvegicus [3]; 0% in the test filed under Rattus norvegicus [4]; -41% in the test on Rattus norvegicus [5].

With `CC(C)(CCCOc1ccc(OCCCC(C)(C)C(=O)O)c([S+]([O-])c2ccccc2)c1)C(=O)O` (centres undefined), the Change is recorded as 16% in the test listed under Rattus norvegicus [1]; -27% in the test listed under Rattus norvegicus [2]; 599% in the test with Rattus norvegicus [3]; -21% in the test listed under Rattus norvegicus [4]; -58% in the test with Rattus norvegicus [5].

Consider `COC(=O)c1cc(OCCCC(C)(C)C(=O)OC)cc(OCCCC(C)(C)C(=O)OC)c1`, for which the Change in the test listed under Rattus norvegicus [1], in the test filed under Rattus norvegicus [2], in the test on Rattus norvegicus [3], in the test filed under Rattus norvegicus [4] and in the test on Rattus norvegicus [5] was 0% in each case.

With `CC(C)(CCCOc1ccc(OCCCC(C)(C)C(=O)O)c(S(=O)(=O)c2ccccc2)c1)C(=O)O`, the Change in the test filed under Rattus norvegicus [1] is reported as 10%; in the test filed under Rattus norvegicus [2], -32%; in the test with Rattus norvegicus [3], 303%; in the test filed under Rattus norvegicus [4] it was 35%; in the test on Rattus norvegicus [5] it was -53%.

In the case of `CCOC(=O)C(C)(C)CCCOc1ccc(OCCCC(C)(C)C(=O)OCC)c(-c2ccccc2)c1`, the Change in the test filed under Rattus norvegicus [1] was 20%; in the test listed under Rattus norvegicus [2], 43%; in the test on Rattus norvegicus [3], 536%; in the test filed under Rattus norvegicus [4], 0%; in the test on Rattus norvegicus [5], -18%.

For `COC(=O)C(C)(C)CCCOc1ccc(C(C)(C)c2ccc(OCCCC(C)(C)C(=O)OC)cc2)cc1`, the Change in the test listed under Rattus norvegicus [1], in the test listed under Rattus norvegicus [2], with Rattus norvegicus [3], in the test filed under Rattus norvegicus [4] and with Rattus norvegicus [5] was 0% each time.

With `COC(=O)C(C)(C)CCCSc1ccc(Cl)c(SCCCC(C)(C)C(=O)OC)c1`, the Change is recorded as 0% in the test listed under Rattus norvegicus [1]; -53% in the test listed under Rattus norvegicus [2]; 56% with Rattus norvegicus [3]; 0% in the test filed under Rattus norvegicus [4]; -52% in the test with Rattus norvegicus [5].

For `COC(=O)c1ccc(OCCCC(C)(C)C(=O)OC)cc1OCCCC(C)(C)C(=O)OC`, the Change in the test listed under Rattus norvegicus [1], in the test listed under Rattus norvegicus [2], in the test on Rattus norvegicus [3], in the test filed under Rattus norvegicus [4] and with Rattus norvegicus [5] was 0% each time.

Consider `CCOC(=O)C(C)(C)CCCCCCOc1ccc(OCCCCCCC(C)(C)C(=O)OCC)cc1`, for which the Change is listed as 0% in the test filed under Rattus norvegicus [1]; -26% in the test listed under Rattus norvegicus [2]; 0% in the test with Rattus norvegicus [3]; 0% in the test filed under Rattus norvegicus [4]; -29% in the test on Rattus norvegicus [5].

As for `COC(=O)C(C)(C)CCCOc1cccc(OCCCC(C)(C)C(=O)OC)c1[N+](=O)[O-]`, the Change in the test filed under Rattus norvegicus [1] is recorded as 5%; in the test filed under Rattus norvegicus [2] it was -33%; with Rattus norvegicus [3] it was 109%; in the test listed under Rattus norvegicus [4], 0%; in the test with Rattus norvegicus [5] it was -43%.

With `CC(C)(CCCOc1ccc(OCCCC(C)(C)C(=O)O)c(C(F)(F)F)c1)C(=O)O`, the Change in the test listed under Rattus norvegicus [1] is listed as 39%; in the test listed under Rattus norvegicus [2], 0%; with Rattus norvegicus [3] it was 674%; in the test filed under Rattus norvegicus [4] it was 0%; in the test on Rattus norvegicus [5] it was -45%.

For the compound `CCCCCc1cc(OCCCC(C)(C)C(=O)OC)cc(OCCCC(C)(C)C(=O)OC)c1`, the Change in the test filed under Rattus norvegicus [1] is 8%; in the test filed under Rattus norvegicus [2], -57%; in the test with Rattus norvegicus [3], 47%; in the test filed under Rattus norvegicus [4], -32%; in the test with Rattus norvegicus [5] it was -67%.

For `COC(=O)C(C)(C)CCCOc1ccc(C)c(OCCCC(C)(C)C(=O)OC)c1`, the Change was 4% in the test listed under Rattus norvegicus [1]; -55% in the test filed under Rattus norvegicus [2]; 38% in the test on Rattus norvegicus [3]; 0% in the test filed under Rattus norvegicus [4]; -64% in the test on Rattus norvegicus [5].

On to `CC(=O)OCC(C)(C)CCCOc1ccc(OCCCC(C)(C)COC(C)=O)c(-c2ccccc2)c1`, for which the Change in the test listed under Rattus norvegicus [1] is 19%; in the test listed under Rattus norvegicus [2], 0%; in the test with Rattus norvegicus [3], 602%; in the test filed under Rattus norvegicus [4] it was 0%; in the test on Rattus norvegicus [5], -36%.

These data come from ChEMBL document CHEMBL1122242, “Phenylenebis(oxy)bis[2,2-dimethylpentanoic acid]s: agents that elevate high-density lipoproteins” (1983).
